The test system of the test is HFD-induced obese mice. Kind of test: HFD-induced obese mice. The test is classed as in vivo, C57BL/6J male mice. The settings on record: HFD-fed mice. Summed up:
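Male C57BL/6J mice, 5 weeks old, SPF, 12 h light/dark cycle, were fed high-fat diet. After 10 weeks they were randomised to daily gavage with vehicle, test compound (25 or 50 mg/kg) or reference ACC inhibitor (50 mg/kg) to week 22, with food intake and weight recorded weekly. Liver read-outs: H&E, Oil red O, sirius red, F4/80 immunofluorescence, α-SMA IHC, qPCR (ΔΔCt, 18S) and Western blot (β-actin).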

As for `Cc1nc2ccc(C(=O)N3CCC4(CC3)CC(=O)c3c(cnn3C(C)C)C4)cc2[nH]1` [PF-05175157], the “activation of macrophages (liver F4/80)” value (50 mg/kg ig daily) is given as “failed to prevent”. Moreover, the “Col1a1 gene expression and collagen accumulation in the liver” value (ig daily, sirius red staining) was “not observed”.

These data come from paper PMC7468331 (Acta Pharmacologica Sinica, 2019).
